# Experiments:
# [1] = molecular target: T1, Aurora kinase A (Homo sapiens) (UniProt O14965); test: Inhibition of human recombinant AurA at 500 nM in presence of ATP by radiometric assay relative to control
# T1 sequence (whole entry): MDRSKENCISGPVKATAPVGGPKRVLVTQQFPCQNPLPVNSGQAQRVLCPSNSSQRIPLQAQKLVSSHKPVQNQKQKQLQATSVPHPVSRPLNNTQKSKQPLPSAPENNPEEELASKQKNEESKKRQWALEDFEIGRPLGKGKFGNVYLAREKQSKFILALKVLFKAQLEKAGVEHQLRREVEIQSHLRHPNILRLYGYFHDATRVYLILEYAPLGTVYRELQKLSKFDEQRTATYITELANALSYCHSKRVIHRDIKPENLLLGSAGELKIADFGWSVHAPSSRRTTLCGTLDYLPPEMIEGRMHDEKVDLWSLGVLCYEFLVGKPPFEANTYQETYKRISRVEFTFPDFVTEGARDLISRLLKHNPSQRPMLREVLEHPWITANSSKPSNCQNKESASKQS
# How it was run: (§1)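 Panel of 327 recombinant human kinases, each assayed in vitro by radiometric activity assay in duplicate at a single inhibitor concentration per compound, chosen with reference to its ULK1 inhibition. Activity remaining was expressed as percent of vehicle control, and percent inhibition was calculated as 100 minus percent activity remaining.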
# [2] = molecular target: Serine/threonine-protein kinase SBK1 (Homo sapiens) (UniProt Q52WX2); test: Inhibition of human recombinant SBK1 at 500 nM in presence of ATP by radiometric assay relative to control
# [3] = molecular target: Tau-tubulin kinase 2 (Homo sapiens) (UniProt Q6IQ55); test: Inhibition of human recombinant TTBK2 at 500 nM in presence of ATP by radiometric assay relative to control
# [4] = molecular target: T2, cAMP-dependent protein kinase catalytic subunit PRKX (Homo sapiens) (UniProt P51817); test: Inhibition of human recombinant PRKX at 500 nM related to control ULK1
# T2 sequence (whole entry): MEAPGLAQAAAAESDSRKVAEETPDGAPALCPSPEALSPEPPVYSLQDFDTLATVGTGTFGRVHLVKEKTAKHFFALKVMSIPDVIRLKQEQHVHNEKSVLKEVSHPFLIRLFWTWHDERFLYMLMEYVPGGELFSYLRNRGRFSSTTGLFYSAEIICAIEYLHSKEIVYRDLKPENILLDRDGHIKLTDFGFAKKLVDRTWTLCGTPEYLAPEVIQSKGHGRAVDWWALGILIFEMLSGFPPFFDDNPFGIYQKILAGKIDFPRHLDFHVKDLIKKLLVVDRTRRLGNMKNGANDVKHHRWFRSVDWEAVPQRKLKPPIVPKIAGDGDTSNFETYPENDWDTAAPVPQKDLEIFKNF
# [5] = molecular target: Ephrin type-A receptor 2 (Homo sapiens) (UniProt P29317); test: Inhibition of human recombinant EphA2 at 15 nM in presence of ATP by radiometric assay relative to control
# [6] = molecular target: Eukaryotic translation initiation factor 2-alpha kinase 1 (Homo sapiens) (UniProt Q9BQI3); test: Inhibition of human recombinant HRI at 15 nM in presence of ATP by radiometric assay relative to control
# [7] = molecular target: T3, Serine/threonine-protein kinase ICK (Homo sapiens) (UniProt Q9UPZ9); test: Inhibition of human recombinant ICK at 15 nM in presence of ATP by radiometric assay relative to control
# T3 sequence (whole entry): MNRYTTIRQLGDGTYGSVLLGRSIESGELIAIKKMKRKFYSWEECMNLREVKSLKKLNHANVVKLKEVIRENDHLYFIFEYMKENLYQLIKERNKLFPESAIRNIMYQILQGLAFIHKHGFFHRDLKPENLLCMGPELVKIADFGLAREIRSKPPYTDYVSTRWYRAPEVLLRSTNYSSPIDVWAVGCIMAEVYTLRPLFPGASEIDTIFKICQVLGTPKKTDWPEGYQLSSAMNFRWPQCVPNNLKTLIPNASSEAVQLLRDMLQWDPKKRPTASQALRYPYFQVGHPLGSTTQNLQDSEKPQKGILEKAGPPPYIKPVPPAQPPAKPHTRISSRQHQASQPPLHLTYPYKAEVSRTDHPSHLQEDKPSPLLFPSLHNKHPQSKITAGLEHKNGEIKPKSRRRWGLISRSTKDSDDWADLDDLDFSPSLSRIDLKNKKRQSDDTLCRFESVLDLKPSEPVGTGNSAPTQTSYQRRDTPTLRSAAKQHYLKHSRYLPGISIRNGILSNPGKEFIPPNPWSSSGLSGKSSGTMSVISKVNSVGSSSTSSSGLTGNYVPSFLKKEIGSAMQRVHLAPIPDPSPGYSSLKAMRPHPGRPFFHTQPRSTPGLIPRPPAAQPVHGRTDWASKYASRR
# [8] = molecular target: Serine/threonine-protein kinase PAK 6 (Homo sapiens) (UniProt Q9NQU5); test: Inhibition of human recombinant PAK6 at 15 nM related to control ULK1
# [9] = molecular target: Angiopoietin-1 receptor (Homo sapiens) (UniProt Q02763); test: Inhibition of human recombinant Tie2 at 15 nM related to control ULK1
# [10] = molecular target: Serine/threonine-protein kinase ATR (Homo sapiens) (UniProt Q13535); test: Inhibition of human recombinant ATR at 40 nM in presence of ATP by radiometric assay relative to control; how it was run: as §1
# [11] = molecular target: Tyrosine-protein kinase Blk (Homo sapiens) (UniProt P51451); test: Inhibition of human recombinant BLK at 40 nM in presence of ATP by radiometric assay relative to control
# How it was run: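 Part of a radiometric in vitro activity panel of 327 recombinant human kinases. Each kinase was tested in duplicate at one inhibitor concentration. Activity remaining was expressed as a percentage of the vehicle control, and percent inhibition was taken as 100 minus that value.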
# [12] = molecular target: Serine/threonine-protein kinase MARK2 (Homo sapiens) (UniProt Q7KZI7); test: Inhibition of human recombinant MARK2 at 40 nM in presence of ATP by radiometric assay relative to control
# [13] = molecular target: Serine/threonine-protein kinase pim-2 (Homo sapiens) (UniProt Q9P1W9); test: Inhibition of human recombinant PIM2 at 40 nM related to control ULK1
# [14] = molecular target: Serine/threonine-protein kinase 4 (Homo sapiens) (UniProt Q13043); test: Inhibition of human recombinant MST1 at 40 nM in presence of ATP by radiometric assay relative to control
# Serine/threonine-protein kinase PAK 6 (Homo sapiens), sequence (Q9NQU5 whole entry, looked up): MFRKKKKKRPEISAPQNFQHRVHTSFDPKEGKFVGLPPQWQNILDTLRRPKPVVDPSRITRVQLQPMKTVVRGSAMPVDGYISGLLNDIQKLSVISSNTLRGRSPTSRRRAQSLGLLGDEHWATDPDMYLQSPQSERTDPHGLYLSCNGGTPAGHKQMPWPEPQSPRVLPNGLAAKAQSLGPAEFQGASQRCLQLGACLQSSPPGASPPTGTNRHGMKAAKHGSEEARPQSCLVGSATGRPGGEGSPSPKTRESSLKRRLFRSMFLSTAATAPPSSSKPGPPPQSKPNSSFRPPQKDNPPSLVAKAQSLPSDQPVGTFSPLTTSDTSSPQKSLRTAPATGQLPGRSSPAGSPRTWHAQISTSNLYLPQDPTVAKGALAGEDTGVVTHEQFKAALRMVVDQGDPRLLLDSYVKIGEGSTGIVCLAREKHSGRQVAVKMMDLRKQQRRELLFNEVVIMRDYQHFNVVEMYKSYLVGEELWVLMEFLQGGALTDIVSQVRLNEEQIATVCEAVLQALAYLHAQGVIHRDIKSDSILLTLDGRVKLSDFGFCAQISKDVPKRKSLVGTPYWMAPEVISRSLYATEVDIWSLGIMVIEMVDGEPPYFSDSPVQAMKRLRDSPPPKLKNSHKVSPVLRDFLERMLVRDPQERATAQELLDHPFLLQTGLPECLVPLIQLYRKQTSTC
# Tyrosine-protein kinase Blk (Homo sapiens), sequence (P51451 2-505 limits assumed): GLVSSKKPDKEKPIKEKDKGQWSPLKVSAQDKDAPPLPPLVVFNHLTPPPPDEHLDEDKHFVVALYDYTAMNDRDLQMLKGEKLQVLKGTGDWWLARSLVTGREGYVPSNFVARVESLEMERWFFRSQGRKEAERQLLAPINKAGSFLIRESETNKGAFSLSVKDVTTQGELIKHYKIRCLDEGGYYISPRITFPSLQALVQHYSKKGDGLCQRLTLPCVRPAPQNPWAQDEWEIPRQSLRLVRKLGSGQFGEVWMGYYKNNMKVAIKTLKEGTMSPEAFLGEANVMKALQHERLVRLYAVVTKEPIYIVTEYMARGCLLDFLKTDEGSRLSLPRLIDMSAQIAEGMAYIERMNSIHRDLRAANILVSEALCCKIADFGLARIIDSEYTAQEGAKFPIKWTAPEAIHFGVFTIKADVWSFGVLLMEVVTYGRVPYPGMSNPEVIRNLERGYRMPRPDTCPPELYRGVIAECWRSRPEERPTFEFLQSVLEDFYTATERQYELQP
# Tau-tubulin kinase 2 (Homo sapiens), sequence (Q6IQ55 whole entry): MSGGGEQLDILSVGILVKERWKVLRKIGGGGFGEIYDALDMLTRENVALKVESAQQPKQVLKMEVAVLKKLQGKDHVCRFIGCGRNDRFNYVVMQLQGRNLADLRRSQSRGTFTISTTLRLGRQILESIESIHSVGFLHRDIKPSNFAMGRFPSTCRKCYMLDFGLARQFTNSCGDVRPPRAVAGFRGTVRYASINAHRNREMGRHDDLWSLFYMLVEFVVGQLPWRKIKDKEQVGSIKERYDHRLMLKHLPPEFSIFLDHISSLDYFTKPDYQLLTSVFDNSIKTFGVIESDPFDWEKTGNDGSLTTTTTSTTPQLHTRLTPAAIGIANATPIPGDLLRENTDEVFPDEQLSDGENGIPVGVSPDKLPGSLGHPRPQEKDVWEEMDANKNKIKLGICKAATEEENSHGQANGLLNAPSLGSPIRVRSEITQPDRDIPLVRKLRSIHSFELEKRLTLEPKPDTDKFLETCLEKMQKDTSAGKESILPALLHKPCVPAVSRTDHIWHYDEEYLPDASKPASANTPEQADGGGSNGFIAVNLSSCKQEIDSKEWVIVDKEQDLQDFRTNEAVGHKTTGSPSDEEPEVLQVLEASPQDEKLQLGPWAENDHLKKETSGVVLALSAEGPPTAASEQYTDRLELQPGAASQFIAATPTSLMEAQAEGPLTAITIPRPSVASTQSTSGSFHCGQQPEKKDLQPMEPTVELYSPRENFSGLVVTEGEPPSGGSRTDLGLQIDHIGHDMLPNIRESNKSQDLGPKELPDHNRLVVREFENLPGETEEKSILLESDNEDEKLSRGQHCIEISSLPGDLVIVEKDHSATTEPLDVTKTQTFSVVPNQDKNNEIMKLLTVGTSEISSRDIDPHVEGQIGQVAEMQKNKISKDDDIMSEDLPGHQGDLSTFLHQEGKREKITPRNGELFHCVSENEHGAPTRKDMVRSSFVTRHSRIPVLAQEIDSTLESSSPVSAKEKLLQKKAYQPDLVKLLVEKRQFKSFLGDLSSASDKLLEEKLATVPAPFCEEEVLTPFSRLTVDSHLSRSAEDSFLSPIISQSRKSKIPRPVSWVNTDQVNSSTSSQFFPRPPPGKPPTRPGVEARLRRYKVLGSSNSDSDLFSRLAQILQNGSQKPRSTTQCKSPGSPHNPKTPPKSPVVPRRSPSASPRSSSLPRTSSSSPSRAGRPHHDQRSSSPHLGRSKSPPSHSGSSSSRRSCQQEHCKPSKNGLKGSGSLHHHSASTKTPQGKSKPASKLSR
# Ephrin type-A receptor 2 (Homo sapiens), sequence (P29317 whole entry): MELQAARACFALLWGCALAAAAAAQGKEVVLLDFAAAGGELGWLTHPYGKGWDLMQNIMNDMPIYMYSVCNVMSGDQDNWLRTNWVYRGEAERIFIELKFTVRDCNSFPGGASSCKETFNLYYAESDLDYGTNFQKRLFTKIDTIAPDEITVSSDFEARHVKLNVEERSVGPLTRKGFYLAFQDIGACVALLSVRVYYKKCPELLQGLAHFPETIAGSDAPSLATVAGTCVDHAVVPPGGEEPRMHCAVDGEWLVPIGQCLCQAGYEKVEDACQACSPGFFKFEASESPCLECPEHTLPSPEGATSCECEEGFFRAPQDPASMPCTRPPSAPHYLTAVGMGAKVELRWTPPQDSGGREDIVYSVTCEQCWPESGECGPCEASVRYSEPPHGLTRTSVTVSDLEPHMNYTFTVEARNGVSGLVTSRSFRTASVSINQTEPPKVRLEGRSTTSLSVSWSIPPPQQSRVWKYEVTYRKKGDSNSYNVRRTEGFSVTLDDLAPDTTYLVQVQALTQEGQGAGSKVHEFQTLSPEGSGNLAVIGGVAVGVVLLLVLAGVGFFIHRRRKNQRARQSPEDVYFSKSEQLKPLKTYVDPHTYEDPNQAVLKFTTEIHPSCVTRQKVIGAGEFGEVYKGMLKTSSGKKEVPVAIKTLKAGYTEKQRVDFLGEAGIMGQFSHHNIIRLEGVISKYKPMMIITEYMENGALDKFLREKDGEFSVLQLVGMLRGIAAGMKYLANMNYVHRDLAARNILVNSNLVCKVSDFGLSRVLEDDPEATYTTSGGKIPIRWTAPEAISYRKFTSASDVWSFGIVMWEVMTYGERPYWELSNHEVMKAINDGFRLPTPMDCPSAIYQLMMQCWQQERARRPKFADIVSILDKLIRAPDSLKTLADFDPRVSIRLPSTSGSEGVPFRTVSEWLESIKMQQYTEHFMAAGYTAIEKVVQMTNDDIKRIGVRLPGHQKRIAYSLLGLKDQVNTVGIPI
# Angiopoietin-1 receptor (Homo sapiens), sequence (Q02763 whole entry): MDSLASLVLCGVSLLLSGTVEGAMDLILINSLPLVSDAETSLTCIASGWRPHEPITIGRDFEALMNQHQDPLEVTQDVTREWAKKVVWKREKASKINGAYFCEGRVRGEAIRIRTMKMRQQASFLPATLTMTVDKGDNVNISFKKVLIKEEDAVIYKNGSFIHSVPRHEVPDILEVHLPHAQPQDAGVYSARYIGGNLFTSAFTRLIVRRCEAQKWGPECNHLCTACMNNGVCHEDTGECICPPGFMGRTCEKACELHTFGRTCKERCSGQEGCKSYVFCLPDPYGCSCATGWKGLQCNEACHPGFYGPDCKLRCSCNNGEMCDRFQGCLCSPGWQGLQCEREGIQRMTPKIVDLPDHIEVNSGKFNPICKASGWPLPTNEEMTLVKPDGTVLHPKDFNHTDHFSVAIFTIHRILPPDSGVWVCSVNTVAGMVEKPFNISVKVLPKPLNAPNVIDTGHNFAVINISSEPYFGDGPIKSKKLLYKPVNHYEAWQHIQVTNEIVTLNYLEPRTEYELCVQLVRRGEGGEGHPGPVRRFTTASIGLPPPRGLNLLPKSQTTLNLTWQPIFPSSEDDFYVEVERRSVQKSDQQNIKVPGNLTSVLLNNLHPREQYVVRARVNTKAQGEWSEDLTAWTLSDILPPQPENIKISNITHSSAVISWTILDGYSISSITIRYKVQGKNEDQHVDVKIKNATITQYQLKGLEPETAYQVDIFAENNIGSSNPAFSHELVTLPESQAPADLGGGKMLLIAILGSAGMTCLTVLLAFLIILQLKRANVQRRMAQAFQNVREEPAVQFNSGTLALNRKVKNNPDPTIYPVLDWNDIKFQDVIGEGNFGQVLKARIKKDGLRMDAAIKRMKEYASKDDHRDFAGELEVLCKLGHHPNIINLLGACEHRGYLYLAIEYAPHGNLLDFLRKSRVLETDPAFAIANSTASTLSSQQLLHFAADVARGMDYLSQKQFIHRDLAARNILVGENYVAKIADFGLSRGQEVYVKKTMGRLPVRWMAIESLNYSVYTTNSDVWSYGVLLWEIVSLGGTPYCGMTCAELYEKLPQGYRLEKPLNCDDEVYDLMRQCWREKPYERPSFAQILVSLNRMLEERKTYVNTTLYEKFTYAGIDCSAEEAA
# Serine/threonine-protein kinase pim-2 (Homo sapiens), sequence (Q9P1W9 whole entry, looked up): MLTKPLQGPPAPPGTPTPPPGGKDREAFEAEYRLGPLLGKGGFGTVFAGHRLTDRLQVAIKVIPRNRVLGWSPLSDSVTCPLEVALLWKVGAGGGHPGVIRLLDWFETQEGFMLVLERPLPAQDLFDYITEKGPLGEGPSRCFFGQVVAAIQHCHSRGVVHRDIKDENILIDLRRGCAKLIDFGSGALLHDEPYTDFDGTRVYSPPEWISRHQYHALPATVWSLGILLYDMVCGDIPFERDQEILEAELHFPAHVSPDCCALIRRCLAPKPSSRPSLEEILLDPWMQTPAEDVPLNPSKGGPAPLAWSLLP
compound,measurement,setting,value
CNC(=O)c1ccccc1Oc1nc(Nc2cc(OC)c(OC)c(OC)c2)ncc1Br,inhibition,[1],80%
same,inhibition,[2],50%
same,inhibition,[3],6%
same,fold change (FC),[4],0.22
CC(C)[C@H](NC(=O)c1cc(-c2cnn3cc(-c4ccc(OCCN5CCCCC5)cc4)cnc23)cs1)C(F)(F)F,inhibition,[5],0%
same,inhibition,[6],0%
same,inhibition,[7],0%
same,fold change (FC),[8],0
same,fold change (FC),[9],0
O=C(N[C@@H](C1CC1)C(F)(F)F)c1cc(-c2cnn3cc(-c4ccc(F)cc4)cnc23)cs1,inhibition,[10],0%
same,inhibition,[11],17%
same,inhibition,[12],12%
same,fold change (FC),[13],0.04
same,inhibition,[14],0%
